From the array DNA melting data of Ke et al. (doi:10.1101/2024.01.08.574731)

How the values were obtained:
[1] = melting temperature; fluorescence melt of hairpins on a sequencing array, two-state fit, raised by 9.35 °C to match UV melts; details: sodium 0.088 M
Procedure, shortened: (§1)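 In 50 mM Na-HEPES pH 8.0 containing 25 mM NaCl, hairpins from the library on a sequenced MiSeq flow cell were imaged for Cy3 fluorescence at 2.5 °C steps up to 60 °C, with Cy3 and quencher oligos annealed. After normalisation to pre-quench Cy3 and to control constructs, two-state fits with bootstrapping gave melting temperature and folding enthalpy. Four replicates were combined by inverse-variance weighting, and fitted temperatures were shifted up by 9.35 °C to match UV melts.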

[2] = folding enthalpy; higher = less favourable; fluorescence melt of hairpins on a sequencing array, two-state fit; details: sodium 0.088 M
Procedure, shortened: as §1

| Sequence | Tm [1] | folding enthalpy [2] |
| --- | --- | --- |
| GGACCCGAAAGGGTATCC ((((((....)))..))) | 38.9 °C | -11 kcal/mol |
| CGCTCGGAAACGACGGCG ((((((....)))..))) | 46.6 °C | -22.7 kcal/mol |
| GATCATTACCATGATC ((((((....)))))) | 46.8 °C | -35.3 kcal/mol |
| GCCGGCGGAAACGCCAGC ((.((((....)))).)) | 58.5 °C | -15.4 kcal/mol |
| GGTATTGGAAACAGTACC ((((.((....)).)))) | 39.6 °C | -32.2 kcal/mol |
| GCCTGGGGAAACCCGGGC (((.(((....))).))) | 64.6 °C | -39.2 kcal/mol |
| GATCTGAATTCAGATC ((((((....)))))) | 50.2 °C | -41.6 kcal/mol |
| GATCTATAAGTAGATC ((((((....)))))) | 41.6 °C | -35.6 kcal/mol |
| GAGTTTGGAAACAAATTC ((.((((....)))).)) | 35.8 °C | -28.7 kcal/mol |
| GGACCCGAAAGGGATCC ((((((....))).))) | 54.2 °C | -20.8 kcal/mol |
| GACGGCGAAAGCCCCGTC ((((((....)))..))) | 42.8 °C | -15.8 kcal/mol |
| GAGACACGAAAGTGACTC (((.(((....))).))) | 55.6 °C | -36 kcal/mol |
| GTTTGCCCGAAAGGGAAC (((..(((....)))))) | 32.5 °C | -11.3 kcal/mol |
| GGATTCCGAAAGGAGTCC (((.(((....))).))) | 55.6 °C | -41.6 kcal/mol |
| GGATCGACGAAAGTCTCC (((..(((....)))))) | 27.9 °C | -10.6 kcal/mol |
| GCGAAGCGAAAGCGTCGC ((((.((....)).)))) | 68.7 °C | -21.3 kcal/mol |
| GATCTTCACTAAGATC ((((((....)))))) | 43.9 °C | -29.7 kcal/mol |
| GAATACGGAAACGTGTTC (((.(((....))).))) | 47.1 °C | -33.2 kcal/mol |
| GATCGCTGCGGCGATC ((((((....)))))) | 68.9 °C | -38.9 kcal/mol |
| GGGTCTGCGAAAGCACCC (((..(((....)))))) | 44.2 °C | -17.5 kcal/mol |
| GATCCATAATGGATC ((((((...)))))) | 49.6 °C | -34.8 kcal/mol |
| GACCACGAAAGTGGAGTC ((((((....)))..))) | 38.4 °C | -11.5 kcal/mol |
| GGCTGCGGAAACGTAGCC ((((.((....)).)))) | 61 °C | -50.1 kcal/mol |

| Sequence | Tm [1] | folding enthalpy [2] |
| --- | --- | --- |
| CGAGCGGAAACGCGCTCG ((((((....)))..))) | 68.5 °C | -26.4 kcal/mol |
| GCCCGCGAAAGCGCAGGC ((((((....)))..))) | 56.3 °C | -20.1 kcal/mol |
| GCTTGCGGAAACGCAAAC (.(((((....))))).) | 44.6 °C | -12.4 kcal/mol |
| GATCACGGTCGTGATC ((((((....)))))) | 60.7 °C | -39.6 kcal/mol |
| GTAAGCGAAAGCTGGTAC ((((((....)))..))) | 32.3 °C | -11 kcal/mol |
| GATCGTGAGGACGATC ((((((....)))))) | 53.5 °C | -34.1 kcal/mol |
| GGTGAACGAAAGTTGACC (((.(((....))).))) | 48.9 °C | -30.4 kcal/mol |
| GCTTTCCCGAAAGGGAGC (((..(((....)))))) | 34.3 °C | -10.2 kcal/mol |
| GTTGGTGGAAACGTCAAC ((((..(....)..)))) | 33.5 °C | -16.1 kcal/mol |
| GTGAGCGAAAGCTAACAC ((((((....)))..))) | 44 °C | -15.4 kcal/mol |
| GCTCGAGGAAACTTGGGC ((.(.((....)).).)) | 37.4 °C | -19.4 kcal/mol |
| GCCAGCGAAAGCTCGGGC ((((((....)))..))) | 52.3 °C | -20.4 kcal/mol |
| GGTACGGAAACGTACC ((((((....)))))) | 65.8 °C | -37.8 kcal/mol |
| GGTGCGGGAAACTGCGCC ((.((.(....).)).)) | 52.7 °C | -49.1 kcal/mol |
| GATCAGTTTCCTGATC ((((((....)))))) | 50.9 °C | -35 kcal/mol |
| GCAGTCGGAAACGGTTGC (((..((....))..))) | 42.4 °C | -25.8 kcal/mol |
| GATCCATGCTGGATC ((((((...)))))) | 52 °C | -35.3 kcal/mol |
| GACACCGGAAACGGCATC ((..(((....)))..)) | 25.4 °C | -9.17 kcal/mol |
| GCCATGGGAAACCACAGC ((..(((....)))..)) | 26.9 °C | -12.7 kcal/mol |
| GATCTTCATAAGATC ((((((...)))))) | 43.4 °C | -28.4 kcal/mol |
| GTGTGTCGAAAGACCCAC (((.(((....))).))) | 49.4 °C | -29 kcal/mol |
| GCCTGGCGAAAGCCGGC (((.(((....)))))) | 68.1 °C | -16.5 kcal/mol |
| GATGCCGAAAGGCGCATC ((((((....)))..))) | 32.6 °C | -9.01 kcal/mol |

| Sequence | Tm [1] | folding enthalpy [2] |
| --- | --- | --- |
| GACCGCGAAAGCGAGTC ((((((....))).))) | 64.1 °C | -20 kcal/mol |
| GATCCGTAGGCGGATC ((((((....)))))) | 59.2 °C | -41.3 kcal/mol |
| GGTCACGAAAGTGTTACC ((((((....)))..))) | 38.2 °C | -17.1 kcal/mol |
| GAGTAGGGAAACTTACTC (((((.(....).))))) | 35.5 °C | -25.6 kcal/mol |
| GCGATCCGTCGC ((((....)))) | 51.6 °C | -24.6 kcal/mol |
| GCTAACGAAAGTTGAGC ((((((....))).))) | 41.5 °C | -26.1 kcal/mol |
| GTAGACGAAAGTCGATAC ((((((....)))..))) | 34.7 °C | -11.2 kcal/mol |
| GCCGCAGCGAAAGCTGGC (((..(((....)))))) | 56.7 °C | -9.6 kcal/mol |
| GGTGGCGAAAGCCGAACC ((((((....)))..))) | 45.3 °C | -14.9 kcal/mol |
| GGCTGAGGAAACTCAACC ((.((((....)))).)) | 41.2 °C | -32.5 kcal/mol |
| GCGAACACGAAAGTGCGC (((..(((....)))))) | 51 °C | -21.2 kcal/mol |
| GCACTACGAAAGTACTGC (((.(((....))).))) | 37.6 °C | -26.9 kcal/mol |
| GGTTGTACGAAAGTAACC (((..(((....)))))) | 38 °C | -20.9 kcal/mol |
| GATCCGTTTGCGGATC ((((((....)))))) | 62.3 °C | -37.7 kcal/mol |
| GCGCATCGAAAGATACGC (((.(((....))).))) | 54.5 °C | -38.6 kcal/mol |
| GATCAAGTCGTTGATC ((((((....)))))) | 48 °C | -39.2 kcal/mol |
| GGGTTCTCGAAAGAGCCC (((..(((....)))))) | 48.1 °C | -26.5 kcal/mol |
| GTGGAAGCGAAAGCTCAC (((..(((....)))))) | 44.3 °C | -18.8 kcal/mol |
| GCGGTAGCCCGC ((((....)))) | 62 °C | -12.3 kcal/mol |
| GGGACACGAAAGTGCCC (((.(((....)))))) | 60.9 °C | -24.1 kcal/mol |
| GGGCGGACGAAAGTCCCC (((..(((....)))))) | 50.6 °C | -13.8 kcal/mol |
| CGGGCGGAAACGCAACCG ((((((....)))..))) | 49.7 °C | -23.9 kcal/mol |
| GGAAGCGGAAACGCTTTC (.(((((....))))).) | 53.7 °C | -21.2 kcal/mol |
